The values below come from ChEMBL document CHEMBL2321713 (Bioorg Med Chem, 2013).

The nature of series [1]: Intrinsic clearance in rat liver microsomes after 30 mins by HPLC/MS analysis. Type of series: ADME, Microsome. As to conditions: read-out: CLH; call rule not given here. The method, boiled down:
(§1)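 Rat or human liver microsomal incubations at 37 °C were analysed for percent parent remaining over incubation time. k is the slope of the linear regression of ln(% remaining) versus time, and t1/2 = 0.693/k. In vitro intrinsic clearance was derived from t1/2 and used to predict hepatic clearance.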
(Liver microsomes are a subcellular fraction often used to study metabolism.)

A short description of series [2]: Elimination half life in human liver microsomes by HPLC/MS analysis. Format: ADME, Microsome. As to conditions: read-out: beta t1/2. The method, boiled down:
as §1

The nature of series [3]: Intrinsic clearance in human liver microsomes after 30 mins by HPLC/MS analysis. Format: ADME, Microsome. As to conditions: read-out: CLH. The method, boiled down: as §1
Series [4] in a line: Elimination half life in rat liver microsomes by HPLC/MS analysis. Type of series: ADME, Microsome. As to conditions: read-out: beta t1/2. Summed up: as §1
The target of series [5] is T1, Melatonin receptor type 1A (Homo sapiens, UniProt P48039). In words: Agonist activity at human MT1 receptor expressed in CHO cells coexpressing Galpha protein 16z25 assessed as increase in calcium mobilization measured for 3 mins by FLIPR assay. Type of series: functional, cell-based. The method, boiled down: (§2)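 CHO cells stably expressing human MT1 or MT2 with chimeric Gα16z25 were seeded in growth medium the day before. Fluorescence at 488 nm excitation was followed for 3 min after agonist addition.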
On the technique in general: Calcium flux is commonly read through the fluorescence of an indicator in the cells.

Series [6] concerns the target T1, Melatonin receptor type 1A. Put plainly: Displacement of [3H]melatonin from human MT1 receptor expressed in CHO cells after 60 mins by microbeta scintillation method. Type of series: cell-based. (In a radioligand displacement assay an active substance lowers the binding of a labelled ligand.)
Series [7] concerns the target T2, Melatonin receptor type 1B (Homo sapiens, UniProt P49286).
T2 sequence (P49286 whole entry): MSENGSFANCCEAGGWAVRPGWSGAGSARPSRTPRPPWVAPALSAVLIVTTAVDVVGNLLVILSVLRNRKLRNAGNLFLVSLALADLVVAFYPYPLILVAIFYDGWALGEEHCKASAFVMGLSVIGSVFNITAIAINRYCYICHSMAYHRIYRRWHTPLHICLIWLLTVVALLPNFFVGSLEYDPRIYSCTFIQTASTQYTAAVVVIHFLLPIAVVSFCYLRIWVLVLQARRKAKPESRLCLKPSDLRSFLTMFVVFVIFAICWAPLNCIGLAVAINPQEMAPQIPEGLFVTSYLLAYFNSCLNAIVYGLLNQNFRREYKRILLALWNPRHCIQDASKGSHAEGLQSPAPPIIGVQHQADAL
In words: Displacement of [3H]melatonin from human MT2 receptor expressed in CHO cells after 60 mins by microbeta scintillation method. Format: cell-based.

For series [8], the species on record is Homo sapiens. In words: Selectivity ratio of Ki for human MT1 receptor to Ki for human MT2 receptor. The method, boiled down:
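Whole-cell competition binding on CHO cells stably expressing hMT1 or hMT2, 1.5×10^5 cells per tube. Incubated 60 min at 4 °C, then filtered through GF/C and counted. Means of duplicate experiments. Ratio is MT1 Ki/MT2 Ki.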

In series [9] the test system is Liver microsomes. Put plainly: Drug metabolism in rat liver microsomes assessed as C3'-demethylation after 30 mins by LC-UV/MS analysis. Format: ADME, Microsome. As to conditions: 0.5 h. The method, boiled down:
(§3)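 Rat or human liver microsomes (20 mg protein/ml suspension) were added to start reactions after test compound (1 mM stock) in 50 mM Tris-Cl pH 7.4 with MgCl2 was pre-incubated 30 min at 37 °C. Incubation ran 30 min at 37 °C, shaken in air. Reactions were quenched with ice-cold dichloromethane plus internal standards. Metabolites were separated on C18 (acetonitrile/water gradient 40→60%) and identified by positive-mode MS.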

Series [10] concerns Liver microsomes. Put plainly: Drug metabolism in human liver microsomes assessed as C3-demethylation after 30 mins by LC-UV/MS analysis. Type of series: ADME, Microsome. As to conditions: 0.5 h. The method, boiled down:
as §3

Series [11] deals with Liver microsomes. Put plainly: Drug metabolism in rat liver microsomes assessed as aromatic ring hydroxylation after 30 mins by LC-UV/MS analysis. Format: ADME, Microsome. Particulars: 0.5 h. Summed up:
as §3

Series [12] has as its system Liver microsomes. In words: Drug metabolism in rat liver microsomes assessed as C3-demethylation after 30 mins by LC-UV/MS analysis. Particulars: 0.5 h. Format: ADME, Microsome. Summed up: as §3
Series [13] addresses T2, Melatonin receptor type 1B. Put plainly: Agonist activity at human MT2 receptor expressed in CHO cells coexpressing Galpha protein 16z25 assessed as increase in calcium mobilization measured for 3 mins by FLIPR assay. Type of series: functional, cell-based. The method, boiled down: as §2
For series [14], the species on record is Homo sapiens. In words: Selectivity ratio of EC50 for human MT1 receptor to EC50 for human MT2 receptor. The method, boiled down:
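Ca2+ mobilization (FLIPR) in CHO clonal lines stably co-expressing hMT1 or hMT2 with chimeric Gα16z25. Cells seeded a day before, loaded with 2 µM Fluo-4 in HBSS (pH 7.5) with 2.5 mM probenecid, 1 h, 37 °C. Fluorescence read 3 min after agonist addition, excitation 488 nm. […] Ratio is MT1 EC50/MT2 EC50.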

Series [15] deals with Liver microsomes. Put plainly: Drug metabolism in human liver microsomes assessed as aromatic ring hydroxylation after 30 mins by LC-UV/MS analysis. Format: ADME, Microsome. Particulars: 0.5 h. The method, boiled down: as §3
Series [16] concerns Liver microsomes. Put plainly: Drug metabolism in human liver microsomes assessed as C3'-demethylation after 30 mins by LC-UV/MS analysis. Type of series: ADME, Microsome. As to conditions: 0.5 h. The method, boiled down: as §3

Structures are written as SMILES.

T1 sequence (P48039 whole entry): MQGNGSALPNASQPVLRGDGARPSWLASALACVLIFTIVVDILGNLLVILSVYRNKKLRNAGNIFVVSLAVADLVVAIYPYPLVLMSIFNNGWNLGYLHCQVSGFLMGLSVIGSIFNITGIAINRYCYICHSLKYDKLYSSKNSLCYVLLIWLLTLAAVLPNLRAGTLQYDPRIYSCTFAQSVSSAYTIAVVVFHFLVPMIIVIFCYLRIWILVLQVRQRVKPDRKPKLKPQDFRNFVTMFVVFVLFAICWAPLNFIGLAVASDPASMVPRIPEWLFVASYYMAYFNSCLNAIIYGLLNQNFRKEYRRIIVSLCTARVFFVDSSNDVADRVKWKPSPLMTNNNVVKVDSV

As to `COc1ccc2[nH]cc(CCNC(C)=O)c2c1` [MELATONIN], the CLint scaled in [1] worked out at 33.1 mL/min/kg; in series [3] it was 25.5 mL/min/kg. In addition, the half-life came out at 73.2 min in [2] and 75.3 min in series [4].
On to `CCC(=O)NCCCc1cc(OC)ccc1CCc1cccc(OC)c1`, for which the values for the concentration giving a half-maximal response (EC50) in [5] and in [13] were 16.3 nM and 0.024 nM, respectively. The CLint scaled in series [1] came out at 301 mL/min/kg; in [3], 367 mL/min/kg. Further, the Ki (as a rule, a measure of affinity in units of concentration, obtained from inhibition or displacement) was found to be 22.2 nM in [6] and 0.55 nM in series [7]. In addition, the half-life in [2] stood at 5.1 min; in series [4] it was 8.3 min. In addition, the Ratio Ki in the series listed under Homo sapiens [8] amounted to 40. The Drug metabolism result in the series with Liver microsomes [9], in the series on Liver microsomes [10], in the series on Liver microsomes [11], with Liver microsomes [12], in the series on Liver microsomes [15] and with Liver microsomes [16] was “Active” each time. The Ratio EC50 in the series listed under Homo sapiens [14] amounted to 679.
For `CCC(=O)NCCCc1cc(OC)ccc1OCc1cccc(OC)c1`, the 50% effective concentration (EC50) (in general, the midpoint of the concentration-response curve) was determined as 9.03 nM in [5] and 0.05 nM in series [13]. The CLint scaled in series [1] amounted to 262 mL/min/kg; in [3] it was 340 mL/min/kg. In addition, the Ki in series [6] stood at 121 nM; in series [7], 0.291 nM. The values for the half-life in series [2] and in series [4] were 5.5 min and 9.5 min, respectively. Moreover, in the series listed under Homo sapiens [8], the Ratio Ki was found to be 417. In addition, in the series listed under Homo sapiens [14], the Ratio EC50 worked out at 181.
Consider `CCC(=O)NCCCc1cc(OC)ccc1-c1cccc(OC)c1`, for which the values for the EC50 in series [5] and in series [13] were 2.94 nM and 0.2 nM, respectively. In addition, the CLint scaled in series [1] was 333 mL/min/kg; in series [3], 353 mL/min/kg. Also, the inhibitory constant (Ki) worked out at 32.7 nM in series [6] and 0.339 nM in series [7]. Besides, the half-life in series [2] stood at 5.3 min; in series [4] it was 7.5 min. Moreover, in the series listed under Homo sapiens [8], the Ratio Ki was 96. For the same compound, the Drug metabolism result in the series on Liver microsomes [9], in the series with Liver microsomes [10], in the series on Liver microsomes [11], in the series on Liver microsomes [12], in the series with Liver microsomes [15] and with Liver microsomes [16] was “Active” each time. Also, the Ratio EC50 in the series listed under Homo sapiens [14] is 14.
Consider `CCC(=O)NCCCc1cc(OC)ccc1Cc1cccc(OC)c1`, for which the figures for the EC50 in [5] and in series [13] were 41.6 nM and 0.24 nM, respectively. Moreover, the CLint scaled in series [1] stood at 290 mL/min/kg; in series [3], 312 mL/min/kg. Also, the Ki was 39.5 nM in series [6] and 3.39 nM in [7]. For the same compound, the half-life in series [2] was determined as 6 min; in series [4], 8.6 min. In addition, in the series listed under Homo sapiens [8], the Ratio Ki came out at 12. Also, the Drug metabolism entry in the series on Liver microsomes [9], in the series with Liver microsomes [10], in the series on Liver microsomes [11], with Liver microsomes [12], in the series on Liver microsomes [15] and with Liver microsomes [16] was “Active” each time. Moreover, in the series listed under Homo sapiens [14], the Ratio EC50 was 171.
Take `CCC(=O)NCCCc1cc(OC)ccc1C#Cc1cccc(OC)c1`: the EC50 in series [5] came out at 8.38 nM; in series [13], 0.11 nM. Besides, the CLint scaled in series [1] was determined as 115 mL/min/kg; in [3], 102 mL/min/kg. Also, the Ki in [6] was determined as 38.2 nM; in [7], 0.073 nM. Besides, the half-life in series [2] was found to be 18.3 min; in [4], 21.7 min. The Ratio Ki in the series filed under Homo sapiens [8] was 527. The Drug metabolism entry in the series with Liver microsomes [9], with Liver microsomes [10], in the series with Liver microsomes [11], in the series on Liver microsomes [12], with Liver microsomes [15] and in the series on Liver microsomes [16] was “Active” throughout. Besides, the Ratio EC50 in the series filed under Homo sapiens [14] stood at 77.
